The target in data set [1] is Coagulation factor X (Homo sapiens, UniProt P00742). Kind of data set: Inhibitory activity against factor Xa using human purified enzyme. Put shortly:
(§1)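 Human purified enzyme in 0.1 M sodium phosphate buffer with 0.2 M NaCl and 0.5% polyethylene glycol 6000, pH 7.0. Inhibitor tested at eight half-log concentrations from 10 down to 0.00316. Plates read at 405 nm for 30 min. Rates compared with no-inhibitor controls to give % activity, converted to Ki using substrate concentration and Km. Duplicate runs with common internal standards.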

Data set [2] has as its target Prothrombin (Homo sapiens, UniProt P00734). Nature of the data set: Inhibitory activity against thrombin using human purified enzyme. Put shortly: as §1
For data set [3], the target named is Serine protease 1 (Homo sapiens, UniProt P07477). Kind of data set: Inhibitory activity against trypsin using human purified enzyme. Put shortly: as §1
Chain of Serine protease 1 (P07477 whole entry): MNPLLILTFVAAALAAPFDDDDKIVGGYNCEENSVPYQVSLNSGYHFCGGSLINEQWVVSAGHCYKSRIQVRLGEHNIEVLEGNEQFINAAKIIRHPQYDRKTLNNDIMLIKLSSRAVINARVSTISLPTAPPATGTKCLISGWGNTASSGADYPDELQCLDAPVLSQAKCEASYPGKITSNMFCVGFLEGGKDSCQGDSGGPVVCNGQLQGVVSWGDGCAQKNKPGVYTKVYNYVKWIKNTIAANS
In data set [4] the target is T1, Coagulation factor X (Oryctolagus cuniculus, UniProt O19045).
T1 sequence (O19045 whole entry): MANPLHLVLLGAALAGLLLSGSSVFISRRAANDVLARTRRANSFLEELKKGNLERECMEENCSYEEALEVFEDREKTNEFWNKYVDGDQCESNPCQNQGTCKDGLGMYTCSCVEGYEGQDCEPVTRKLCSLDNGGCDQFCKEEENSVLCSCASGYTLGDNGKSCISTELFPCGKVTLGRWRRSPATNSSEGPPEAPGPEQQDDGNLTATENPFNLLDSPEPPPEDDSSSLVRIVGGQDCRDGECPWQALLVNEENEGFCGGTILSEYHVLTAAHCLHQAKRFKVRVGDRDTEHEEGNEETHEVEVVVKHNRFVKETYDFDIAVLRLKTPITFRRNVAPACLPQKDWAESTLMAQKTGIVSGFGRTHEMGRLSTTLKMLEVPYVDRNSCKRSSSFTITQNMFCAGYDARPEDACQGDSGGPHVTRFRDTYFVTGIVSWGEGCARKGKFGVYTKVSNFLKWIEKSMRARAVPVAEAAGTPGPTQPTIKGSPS
Nature of the data set: Inhibitory activity against Rabbit factor Xa was determined.

Data set [5] is filed under the species Oryctolagus cuniculus. Nature of the data set: (§2) Inhibitory concentration required for antithrombotic efficacy in rabbit arterio-venous shunt model. The data set is classed as functional.
The nature of data set [6]: Pharmacokinetic profile in terms of half life was determined at a dose of 5 mg/kg administered intravenously in dog. The data set is classed as ADME, organism-based, Canis lupus familiaris. Further details: dose 5 mg/kg, route intravenous. To be noted: in vivo, iv.
A short description of data set [7]: Pharmacokinetic profile in terms of clearance was determined at a dose of 5 mg/kg administered intravenously in dog. The data set is classed as ADME, organism-based, Canis lupus familiaris. Further details: dose 5 mg/kg, route intravenous. To be noted: in vivo, iv.
The species named for data set [8] is Oryctolagus cuniculus. The description is as §2. The data set is classed as functional, organism-based.
A short description of data set [9]: Pharmacokinetic profile in terms of half life was determined at a dose of 0.5 mg/kg administered intravenously in dog. Further details: dose 0.5 mg/kg, route intravenous. The data set is classed as ADME, organism-based, Canis lupus familiaris. To be noted: in vivo, iv.
A short description of data set [10]: Pharmacokinetic profile in terms of clearance was determined at a dose of 0.5 mg/kg administered intravenously in dog. The data set is classed as ADME, organism-based, Canis lupus familiaris. Further details: dose 0.5 mg/kg, route intravenous. The following applies: in vivo, iv.

Chain of Coagulation factor X (Homo sapiens, UniProt P00742) (P00742 41-179 limits assumed): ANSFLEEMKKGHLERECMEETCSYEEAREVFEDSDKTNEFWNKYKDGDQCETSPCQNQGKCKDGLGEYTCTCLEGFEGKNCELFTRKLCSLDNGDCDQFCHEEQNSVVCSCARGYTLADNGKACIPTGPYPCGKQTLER
Chain of Coagulation factor X (Homo sapiens, UniProt P00742) (P00742 235-488 limits assumed): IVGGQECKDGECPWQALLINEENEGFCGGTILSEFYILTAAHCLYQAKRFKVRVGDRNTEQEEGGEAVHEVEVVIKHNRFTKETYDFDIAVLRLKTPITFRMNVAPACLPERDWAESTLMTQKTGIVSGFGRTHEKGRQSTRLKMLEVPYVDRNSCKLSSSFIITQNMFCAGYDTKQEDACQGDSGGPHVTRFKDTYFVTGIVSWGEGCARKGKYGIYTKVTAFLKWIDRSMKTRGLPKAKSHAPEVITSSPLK

Take `Nc1cc(C2=NOC(Cn3cccn3)(C(=O)Nc3ccc(-c4ccccc4S(N)(=O)=O)cn3)C2)ccc1Cl` (racemic): the values for the Ki in data set [1], in [2] and in data set [3] were 14 nM, greater than 21000 nM and greater than 1600 nM, respectively.
The matching figures for `Nc1cc(C2=NOC(Cn3cnnn3)(C(=O)Nc3ccc(-c4ccccc4S(N)(=O)=O)cn3)C2)ccc1Cl` (stereo in doubt; 20 (-)): 7.1 nM, 19000 nM and greater than 1600 nM.
As for `COc1ccc(C2=NOC(CNS(C)(=O)=O)(C(=O)Nc3ccc(-c4ccccc4S(N)(=O)=O)cn3)C2)cc1` (centres undefined), the Ki (usually the equilibrium dissociation constant of an inhibitor or competing ligand from its target) in data set [1] is 10 nM; in data set [2], greater than 6300 nM; in data set [3] it was greater than 4200 nM.
Regarding `N=C(N)c1cccc(C2=NOC(Cn3cnnn3)(C(=O)Nc3ccc(-c4ccccc4S(N)(=O)=O)cn3)C2)c1` (centres undefined), the Ki in [4] was determined as 0.11 nM. In addition, the ID50 in [5] came to 0.032 µM/h/kg. Also, in [6], the half-life (as a rule, the time in which the quantity being followed falls by half) is 1.1 h. Moreover, the clearance (in general, the volume of plasma or blood freed of the substance per unit of time) in [7] is 22 mL/min/kg.
Consider `Nc1cc(C2=NOC(CNS(=O)(=O)c3ccccc3)(C(=O)Nc3ccc(-c4ccccc4S(N)(=O)=O)cn3)C2)ccc1Cl` (racemic), for which the Ki in data set [1] is 1.7 nM; in data set [2] it was greater than 21000 nM; in data set [3], greater than 8000 nM.
For `CS(=O)(=O)NCC1(C(=O)Nc2ccc(-c3ccccc3S(N)(=O)=O)cn2)CC(c2ccc(Cl)c(N)c2)=NO1` (racemic), in that order: 1.9 nM, 1300 nM and greater than 8000 nM.
For `Nc1cc(C2=NOC(CNS(=O)(=O)c3cccnc3)(C(=O)Nc3ccc(-c4ccccc4S(N)(=O)=O)cn3)C2)ccc1Cl` (racemic), in that order: 3 nM, 17000 nM and greater than 8000 nM.
For the compound `CC1(C(=O)Nc2ccc(-c3ccccc3S(N)(=O)=O)cc2)CC(c2cccc(C(=N)N)c2)=NO1` (centres undefined), the inhibitory constant (Ki) in [1] worked out at 7.2 nM.
As to `CC(=O)NCC1(C(=O)Nc2ccc(-c3ccccc3S(N)(=O)=O)cn2)CC(c2ccc(Cl)c(N)c2)=NO1` (racemic), the Ki in data set [1] is 11 nM; in data set [2], greater than 21000 nM; in data set [3], greater than 1600 nM.
For `CCCS(=O)(=O)NCC1(C(=O)Nc2ccc(-c3ccccc3S(N)(=O)=O)cn2)CC(c2ccc(Cl)c(N)c2)=NO1` (racemic), in that order: 3.7 nM, 18000 nM and greater than 8000 nM.
The matching figures for `CCNC(=O)NCC1(C(=O)Nc2ccc(-c3ccccc3S(N)(=O)=O)cn2)CC(c2ccc(Cl)c(N)c2)=NO1` (racemic): 69 nM, greater than 6300 nM and greater than 4200 nM.
For the compound `NC(=O)NCC1(C(=O)Nc2ccc(-c3ccccc3S(N)(=O)=O)cn2)CC(c2ccc(Cl)c(N)c2)=NO1` (single isomer, unassigned; (-)), the Ki in data set [4] is 4.7 nM; in data set [1] it was 2.5 nM; in [2], 800 nM; in data set [3], greater than 1600 nM. In data set [8], this compound gave an ID50 of 5.5 µmol/kg/h. This compound showed a half-life in data set [9] of 2.32 h. In data set [10], this compound showed a clearance of 7.17 mL/min/kg.
As for `Nc1cc(C2=NOC(Cn3cncn3)(C(=O)Nc3ccc(-c4ccccc4S(N)(=O)=O)cn3)C2)ccc1Cl` (racemic), the results for the Ki in data set [1], in [2] and in data set [3] were 34 nM, greater than 21000 nM and greater than 4200 nM, respectively.
For `Nc1cc(C2=NOC(CNS(N)(=O)=O)(C(=O)Nc3ccc(-c4ccccc4S(N)(=O)=O)cn3)C2)ccc1Cl` (racemic), in that order: 5.5 nM, 5900 nM and greater than 8000 nM.
The matching figures for `Nc1cc(C2=NOC(CNC=O)(C(=O)Nc3ccc(-c4ccccc4S(N)(=O)=O)cn3)C2)ccc1Cl` (racemic): 15 nM, 14000 nM and greater than 8000 nM.
Turning to `CC1(C(=O)Nc2ccc(-c3ccccc3S(N)(=O)=O)cc2)CC(c2ccc(Cl)c(N)c2)=NO1` (centres undefined), the Ki in data set [1] worked out at 130 nM.
Turning to `Nc1cc(C2=NOC(CNS(=O)(=O)c3ccsc3)(C(=O)Nc3ccc(-c4ccccc4S(N)(=O)=O)cn3)C2)ccc1Cl` (racemic), the Ki was 1.2 nM in data set [1], greater than 21000 nM in data set [2] and greater than 8000 nM in data set [3].
The matching figures for `CS(=O)(=O)NCC1(C(=O)Nc2ccc(-c3ccccc3S(N)(=O)=O)cn2)CC(c2ccc(Cl)c(N)c2)=NO1` (single isomer, unassigned; (+)): 240 nM, greater than 21000 nM and greater than 4200 nM.
For `Nc1cc(C2=NOC(Cn3cccn3)(C(=O)Nc3ccc(-c4ccccc4S(N)(=O)=O)cn3)C2)ccc1Cl` (single isomer, unassigned; (-)), in that order: 15 nM, greater than 21000 nM and greater than 1600 nM.
Turning to `CS(=O)(=O)NCC1(C(=O)Nc2ccc(-c3ccccc3S(N)(=O)=O)cn2)CC(c2ccc(Cl)c(N)c2)=NO1` (stereo in doubt), the Ki was 2.3 nM in [4], 1.5 nM in data set [1], 800 nM in [2] and greater than 8000 nM in data set [3]. In addition, the half-life in [9] was 7.25 h. In addition, the ID50 in [5] came out at 8 µM/h/kg. In data set [10], this compound gave a clearance of 8.83 mL/min/kg.
For `Nc1cc(C2=NOC(CNS(=O)(=O)CC(F)(F)F)(C(=O)Nc3ccc(-c4ccccc4S(N)(=O)=O)cn3)C2)ccc1Cl` (racemic), the Ki in data set [1] is 3.3 nM; in data set [2], 6600 nM; in data set [3] it was greater than 8000 nM.
As for `NC(=O)NCC1(C(=O)Nc2ccc(-c3ccccc3S(N)(=O)=O)cn2)CC(c2ccc(Cl)c(N)c2)=NO1` (racemic), the Ki is 2.5 nM in data set [1], 9300 nM in [2] and greater than 1600 nM in data set [3].
For `Nc1cc(C2=NOC(CNS(=O)(=O)Cc3ccccc3)(C(=O)Nc3ccc(-c4ccccc4S(N)(=O)=O)cn3)C2)ccc1Cl` (racemic), in that order: 2.2 nM, 6200 nM and greater than 4200 nM.
The matching figures for `NC(=O)NCC1(C(=O)Nc2ccc(-c3ccccc3S(N)(=O)=O)cn2)CC(c2ccc(Cl)c(N)c2)=NO1` (single isomer, unassigned; (+)): 69 nM, greater than 21000 nM and greater than 6000 nM.
For `Nc1cc(C2=NOC(Cn3cccn3)(C(=O)Nc3ccc(-c4ccccc4S(N)(=O)=O)cn3)C2)ccc1Cl` (single isomer, unassigned; (+)), in that order: 1100 nM, greater than 21000 nM and greater than 1600 nM.
Consider `Nc1cc(C2=NOC(Cn3cnnn3)(C(=O)Nc3ccc(-c4ccccc4S(N)(=O)=O)cn3)C2)ccc1Cl` (racemic), for which the Ki is 10 nM in data set [1], greater than 21000 nM in data set [2] and greater than 1600 nM in data set [3].
For `CS(=O)(=O)NCC1(C(=O)Nc2ccc(-c3ccccc3S(N)(=O)=O)cn2)CC(c2ccc3onc(N)c3c2)=NO1` (centres undefined), in that order: 4.6 nM, 5200 nM and greater than 5200 nM.
Take `Nc1cc(C2=NOC(Cn3cnnn3)(C(=O)Nc3ccc(-c4ccccc4S(N)(=O)=O)cn3)C2)ccc1Cl` (single isomer, unassigned; (+)): the Ki in [1] is 320 nM; in data set [2], greater than 21000 nM; in data set [3], greater than 1600 nM.

The values are drawn from ChEMBL document CHEMBL1145764, “Nonbenzamidine isoxazoline derivatives as factor Xa inhibitors” (Bioorg Med Chem Lett, 2003).
